Calls of active or inactive are those of the source. The rule behind the calls is not given here.
Legend:
HCT-116 [1] = assay: Induction of apoptosis in human HCT116 cells assessed as early apoptotic cells at 15 uM after 48 hrs by annexin V-FITC/propidium iodide staining-based flow cytometric analysis (reference value: 1.6%); type: functional
HCT-116 [2] = assay: Induction of cell cycle arrest in human HCT116 cells assessed as accumulation at sub-G1 phase at 15 uM after 48 hrs by propidium iodide staining-based flow cytometric analysis in presence of RNase A (reference value: 6.5%); type: functional
HCT-116 [3] = assay: Induction of cell cycle arrest in human HCT116 cells assessed as accumulation at G2/M phase at 30 uM after 24 hrs by propidium iodide staining-based flow cytometric analysis in presence of RNase A (reference value: 20.6%); type: functional
HCT-116 [4] = assay: Increase in Cul-1 expression in human HCT116 cells after 24 hrs by western blot analysis; type: functional, cell-based
Procedure, shortened: (§1)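 HCT116 cells exposed 24 h in complete medium; lysed in RIPA buffer (pH 8.0), protein by BCA, equal loads run on 8–13% SDS-PAGE, PVDF transfer, blocked in 5% BSA/TBST, primary antibodies overnight at 4 °C, HRP secondaries 2 h RT, ECL detection; β-actin as loading control.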

[5] = biological target: Serine-protein kinase ATM/ATR (Homo sapiens) (UniProt Q13315+Q13535); assay: Activation of ATM/ATR in human HCT116 cells assessed as increase in Chk1 phosphorylation at S345 at 7.5 to 30 uM after 24 hrs by Western blot analysis; type: cell-based; details: HCT-116; procedure, shortened: as §1
[6] = Decrease in SCF E3 expression in human HCT116 cells at 7.5 to 30 uM after 24 hrs by western blot analysis; type: functional, cell-based; details: HCT-116; procedure, shortened: as §1
HCT-116 [7] = assay: Induction of apoptosis in human HCT116 cells assessed as increase in Bim expression after 48 hrs by Western blot analysis; type: functional, cell-based
Procedure, shortened: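 Cells treated for 48 h and lysed in RIPA buffer (pH 8.0). Total protein was measured by BCA, and equal protein was resolved on 8−13% SDS-PAGE and moved to PVDF. Membranes were blocked in 5% BSA/TBST and given primary antibody overnight at 4 °C, then an HRP secondary for 2 h at RT. Detection by enhanced chemiluminescence.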

SW480 = assay: Antiproliferative activity against human SW480 cells after 24 to 72 hrs by SRB assay; type: functional, cell-based
Procedure, shortened: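 Cells grown in 96-well plates (RPMI 1640; MRC-5 in MEM, 10% FBS, antibiotics) with compound […]; fixed in 10% TCA 30 min at 4 °C, stained 0.4% SRB in 1% acetic acid 1 h, dye dissolved in 10 mM Tris pH 10.0, A515 read; viability as % of solvent control, IC50 by nonlinear regression; mean of three independent experiments.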

[8] = Downregulation of ATM expression in human HCT116 cells at 30 uM after 1 hr by Western blot analysis; type: functional, cell-based; details: HCT-116, TDE = time-dependent effect
Procedure, shortened: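 HCT116 cells exposed for 1 h in complete medium; RIPA lysates quantified by BCA, equal protein separated on 8–13% SDS-PAGE, transferred to PVDF, probed with primary antibodies overnight at 4 °C and HRP secondaries, chemiluminescence read-out.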

[9] = Antiproliferative activity against human HCT116 cells assessed as cell viability after 48 hrs by SRB assay; type: functional, cell-based; details: HCT-116, 48 h
Procedure, shortened: (§2)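 HCT116 cells in 96-well plates exposed 24, 48 or 72 h; TCA fixation, 0.4% SRB staining, dye solubilised in 10 mM Tris pH 10.0, absorbance at 515 nm; viability relative to solvent-treated control.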

HCT-116 [10] = assay: Induction of apoptosis in human HCT116 cells assessed as viable cells at 30 uM after 48 hrs by annexin V-FITC/propidium iodide staining-based flow cytometric analysis (reference value: 87.4%); type: functional; details: HCT-116, 48 h, read-out: Activity
HCT-116 [11] = assay: Induction of apoptosis in human HCT116 cells assessed as early apoptotic cells at 30 uM after 48 hrs by annexin V-FITC/propidium iodide staining-based flow cytometric analysis (reference value: 1.6%); type: functional
[12] = Upregulation of phosphorylated ATM expression in human HCT116 cells at 1 hr by Western blot analysis; type: functional, cell-based; details: HCT-116
HCT-116 [13] = assay: Induction of cell cycle arrest in human HCT116 cells assessed as accumulation at G0/G1 phase at 15 uM after 24 hrs by propidium iodide staining-based flow cytometric analysis in presence of RNase A (reference value: 64.6%); type: functional
[14] = Upregulation of MDM2 expression in human HCT116 cells at 7.5 to 30 uM after 24 hrs by Western blot analysis; type: functional, cell-based; details: HCT-116
HCT-116 [15] = assay: Induction of apoptosis in human HCT116 cells assessed as late apoptotic cells at 7.5 uM after 48 hrs by annexin V-FITC/propidium iodide staining-based flow cytometric analysis (reference value: 5.2%); type: functional
HCT-116 [16] = assay: Induction of cell cycle arrest in human HCT116 cells assessed as accumulation at S phase at 30 uM after 48 hrs by propidium iodide staining-based flow cytometric analysis in presence of RNase A (reference value: 16.2%); type: functional
[17] = Upregulation of ATR expression in human HCT116 cells up to 24 hrs at 1 hr by Western blot analysis; type: functional, cell-based; details: HCT-116
HCT-116 [18] = assay: Induction of cell cycle arrest in human HCT116 cells assessed as accumulation at S phase at 15 uM after 48 hrs by propidium iodide staining-based flow cytometric analysis in presence of RNase A (reference value: 16.2%); type: functional
HCT-116 [19] = assay: Induction of cell cycle arrest in human HCT116 cells assessed as accumulation at sub-G1 phase at 7.5 uM after 24 hrs by propidium iodide staining-based flow cytometric analysis in presence of RNase A (reference value: 1.5%); type: functional
[20] = Upregulation of phosphorylated ATR expression in human HCT116 cells at 1 hr by Western blot analysis; type: functional, cell-based; details: HCT-116
HCT-116 [21] = assay: Induction of apoptosis in human HCT116 cells assessed as viable cells at 15 uM after 48 hrs by annexin V-FITC/propidium iodide staining-based flow cytometric analysis (reference value: 91.2%); type: functional; details: HCT-116, 48 h, read-out: Activity
[22] = Antiproliferative activity against human HCT116 cells assessed as cell viability after 24 hrs by SRB assay; type: functional, cell-based; details: HCT-116, 24 h; procedure, shortened: as §2
HCT-116 [23] = assay: Induction of cell cycle arrest in human HCT116 cells assessed as accumulation at G2/M phase at 30 uM after 48 hrs by propidium iodide staining-based flow cytometric analysis in presence of RNase A (reference value: 19.7%); type: functional
Mus musculus = assay: Downregulation of Ki-67 in human HCT116 cells xenografted in nude mouse at 5 to 10 mg/kg, ip administered 3 times per week measured on day 41 by […]; type: functional, organism-based; details: HCT-116
Procedure, shortened: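 Formalin-fixed, paraffin-embedded xenograft sections (mice dosed ip three times weekly) probed with antibodies, detected by LSAB/HRP, counterstained with H&E, imaged by inverted phase-contrast microscopy.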

HCT-116 [24] = assay: Induction of apoptosis in human HCT116 cells assessed as early apoptotic cells at 30 uM after 48 hrs by annexin V-FITC/propidium iodide staining-based flow cytometric analysis (reference value: 1.1%); type: functional

O=C/C=C/c1ccc2c(c1)O[C@@H](CO)[C@H](c1ccc(O)c(O)c1)O2 [AMERICANIN A]
Activity (HCT-116 [1]): 12.2%
Activity (HCT-116 [2]): 37.9%
Activity (HCT-116 [3]): 38.9%
Activity (HCT-116 [4]): Active
Activity [5]: Dose-dependent effect
Activity [6]: Active
Activity (HCT-116 [7]): Dose-dependent effect
IC50 (SW480): 27.4 µM
Activity [8]: tde
IC50 [9]: 9.6 µM
viability at 30 µM (HCT-116 [10]): 51.4%
Activity (HCT-116 [11]): 32.8%
Activity [12]: Dose-dependent effect
Activity (HCT-116 [13]): 47.5%
Activity [14]: Active
Activity (HCT-116 [15]): 10.4%
Activity (HCT-116 [16]): 8.4%
Activity [17]: Dose-dependent effect
Activity (HCT-116 [18]): 8.2%
Activity (HCT-116 [19]): 1.9%
Activity [20]: Dose-dependent effect
viability at 15 µM (HCT-116 [21]): 76.3%
IC50 [22]: 24.1 µM
Activity (HCT-116 [23]): 19%
Activity (Mus musculus): Active
Activity (HCT-116 [24]): 7%

Source: ChEMBL document CHEMBL3758106, “Antitumor Activity of Americanin A Isolated from the Seeds of Phytolacca americana by Regulating the ATM/ATR Signaling Pathway and the Skp2-p27 Axis in Human Colon Cancer Cells” (J Nat Prod, 2015)
